The values that follow come from ChEMBL document CHEMBL4364322, “Protective effect of piceatannol and bioactive stilbene derivatives against hypoxia-induced toxicity in H9c2 cardiomyocytes and structural elucidation as 5-LOX inhibitors” (Eur J Med Chem, 2019).

Assay [1] has as its system H9c2. In words: Cytoprotective activity against hypoxia-induced toxicity rat H9c2 cells assessed as increase in cell viability at 80 nM preincubated for 18 hrs followed by incubated in hypoxia for 48 hrs by MTT assay. The assay is classed as functional. An outline of the steps:
(§1)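 10^4 H9c2 cells were seeded and grown 24 h at 37 °C. Compound (80 nM–20 µM) was added either 18 h before or just before 48 h hypoxia in a sealed humidified chamber (5% CO2, 95% N2). Viability was measured by MTT for about 2 h, with formazan dissolved in HCl/isopropanol and read at 570 nm. Results are % of corresponding control, triplicates.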
For orientation: Formazan colour is commonly taken as a measure of viable cells.

For assay [2], the target named is T1, Polyunsaturated fatty acid 5-lipoxygenase (Homo sapiens, UniProt P09917).
T1 sequence (P09917 whole entry): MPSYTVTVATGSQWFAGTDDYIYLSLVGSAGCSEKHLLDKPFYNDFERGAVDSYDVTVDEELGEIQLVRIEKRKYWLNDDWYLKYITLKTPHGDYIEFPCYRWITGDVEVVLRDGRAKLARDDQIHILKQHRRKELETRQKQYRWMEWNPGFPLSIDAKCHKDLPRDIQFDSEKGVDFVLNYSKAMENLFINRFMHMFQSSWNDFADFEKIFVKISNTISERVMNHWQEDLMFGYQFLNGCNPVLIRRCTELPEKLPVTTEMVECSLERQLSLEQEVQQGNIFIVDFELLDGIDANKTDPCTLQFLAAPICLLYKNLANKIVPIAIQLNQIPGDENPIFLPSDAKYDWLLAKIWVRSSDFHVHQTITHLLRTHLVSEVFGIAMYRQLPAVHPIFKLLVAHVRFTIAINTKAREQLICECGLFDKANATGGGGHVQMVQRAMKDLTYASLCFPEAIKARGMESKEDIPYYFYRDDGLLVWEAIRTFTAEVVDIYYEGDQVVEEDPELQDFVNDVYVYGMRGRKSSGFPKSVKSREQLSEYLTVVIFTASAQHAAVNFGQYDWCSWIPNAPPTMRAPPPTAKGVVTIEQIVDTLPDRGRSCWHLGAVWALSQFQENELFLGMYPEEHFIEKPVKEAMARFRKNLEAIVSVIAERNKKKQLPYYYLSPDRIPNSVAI
In words: Inhibition of 5-LOX in human PMNL cells assessed as A23187-stimulated LTB4 production preincubated for 15 mins followed by A23187 addition and measured after 10 mins by HPLC analysis. Format: cell-based. Summed up:
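Human PMNL (5×10^6 in 1 ml PBS with 1 mg/ml glucose and 1 mM CaCl2) were preincubated with compound 15 min at 37 °C. 2.5 µM A23187 was added for 10 min at 37 °C, and the reaction was stopped with methanol. 5-LOX products were analysed by HPLC.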

Assay [3] concerns the target T1, Polyunsaturated fatty acid 5-lipoxygenase. Nature of the assay: Inhibition of human 5-LOX expressed in Escherichia coli BL21 using arachidonic acid as substrate preincubated for 15 mins followed by substrate addition by HPLC analysis. Summed up:
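Human recombinant 5-LOX was expressed in E. coli BL21 (pT3-5LO) and purified. Enzyme (0.5 µg) in PBS/EDTA was preincubated with compound 15 min at 4 °C, then warmed 30 s at 37 °C. The reaction was started with 2 mM CaCl2 plus 20 µM arachidonic acid and run 10 min at 37 °C. Products were analysed by HPLC.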

In assay [4] the test system is H9c2. In words: Cytoprotective activity against hypoxia-induced apoptosis in rat H9c2 cells assessed as early apoptotic cells at 2 uM preincubated for 18 hrs followed by incubated in hypoxia for 48 hrs by annexin V based flow cytometry (reference value: 60 %). Format: functional. An outline of the steps: (§2)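 H9c2 cells were pretreated 18 h at 2 µM, then grown under normoxia or hypoxia. Apoptotic cells were detected by flow cytometry with fluorescein-annexin V staining. The read-out is % annexin V-positive cells.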
In general terms: In flow cytometry, cells or beads pass a laser one at a time.

For assay [5], the system named is H9c2. Nature of the assay: Antioxidant activity in rat H9c2 cells assessed as increase in hypoxia-induced reduction of MnSOD expression at 2 uM preincubated for 18 hrs followed by incubated in hypoxia for 48 hrs by Western blot analysis. The assay is classed as functional, cell-based. An outline of the steps: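 H9c2 cells were pretreated 18 h at 80 nM or 2 µM, then held 48 h under hypoxia. Lysates were made in RIPA buffer with protease inhibitors and DTT, and 80 µg protein was run on 12% SDS-PAGE. Blots were probed overnight at 4 °C with anti-MnSOD, with GAPDH as internal standard. Detection was by ECL and bands were quantified by densitometry.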
For orientation: Immunoblotting shows a protein as a band on a membrane.

The target of assay [6] is T2, Polyunsaturated fatty acid 5-lipoxygenase (Homo sapiens) (UniProt P09917).
T2 sequence (whole entry): T1 sequence (P09917 whole entry)
In words: Residual activity of human 5-LOX expressed in Escherichia coli BL21 using arachidonic acid as substrate at 10 uM preincubated for 15 mins followed by substrate addition by HPLC analysis relative to control.

For assay [7], the system named is H9c2. Nature of the assay: Antioxidant activity in rat H9c2 cells assessed as reduction in hypoxia-induced lipid peroxidation by measuring TBARS level preincubated for 18 hrs followed by incubated in hypoxia for 48 hrs by spectrophotometry. The assay is classed as functional, cell-based. An outline of the steps: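 10^4 H9c2 cells were pretreated 18 h with 80 nM or 2 µM, then held 48 h under hypoxia. Cells were lysed in modified RIPA buffer. Lysates were mixed with 20% acetic acid (pH 3.5) and 0.78% thiobarbituric acid, heated at 95 °C for 45 min, and centrifuged. A532 was read and expressed as TBARS per µg protein. Triplicate measurements, duplicate experiments.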

Assay [8] concerns H9c2. Nature of the assay: Cytoprotective activity against hypoxia-induced toxicity rat H9c2 cells assessed as increase in cell viability at 80 nM to 7 uM preincubated for 18 hrs followed by incubated in hypoxia for 48 hrs by MTT assay. Format: functional. Summed up:
as §1

Assay [9] deals with H9c2. Nature of the assay: Cytoprotective activity against hypoxia-induced toxicity rat H9c2 cells assessed as cell death at 20 uM preincubated for 18 hrs followed by incubated in hypoxia for 48 hrs by MTT assay.
Assay [10] relates to H9c2. In words: Cytoprotective activity against hypoxia-induced toxicity rat H9c2 cells assessed as increase in cell viability at 80 nM to 7 uM incubated for 18 hrs in hypoxia measured after 48 hrs by MTT assay. Format: functional. Summed up: as §1
Assay [11] relates to H9c2. Nature of the assay: Cytoprotective activity against hypoxia-induced toxicity rat H9c2 cells assessed as cell death at 20 uM incubated for 18 hrs in hypoxia measured after 48 hrs by MTT assay.
The subject of assay [12] is H9c2. Nature of the assay: Antioxidant activity in rat H9c2 cells assessed as reduction in hypoxia-induced NO release at 80 nM to 2 uM preincubated for 18 hrs followed by incubated in hypoxia for 48 hrs by griess assay. The assay is classed as functional, cell-based. An outline of the steps: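 10^4 H9c2 cells were pretreated 18 h at 37 °C with 80 nM or 2 µM, then held 48 h in a hypoxic chamber. Supernatant nitrite was measured with Griess reagent (0.5% sulfanilamide, 2.5% H3PO4, 0.05% naphthylethylene diamine) for 10 min at RT. Absorbance was read at 550 nm against a sodium nitrite standard curve.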

Assay [13] relates to H9c2. In words: Cytoprotective activity against hypoxia-induced apoptosis in rat H9c2 cells assessed as early apoptotic cells at 2 uM preincubated for 18 hrs followed by incubated in hypoxia for 48 hrs by annexin V based flow cytometry. The assay is classed as functional, cell-based. An outline of the steps: as §2
For assay [14], the system named is H9c2. Nature of the assay: Antioxidant activity in rat H9c2 cells assessed as hypoxia-induced RO production at 2 uM preincubated for 18 hrs followed by incubated in hypoxia for 48 hrs by DCFH-DA staining-based flow cytometric analysis( Rvb = 45 %). The assay is classed as functional.

SMILES strings stand for the structures. Activity calls are given as the source filed them. The calls are words filed in the database; no cut-off is given here.

Turning to `COc1cc(/C=C/c2ccc(O)c(O)c2)cc(OC)c1`, the Activity with H9c2 [1] was 25 - 35%. In addition, the values for the half-maximal inhibitory concentration (IC50) in assay [2] and in [3] were 50 nM and 320 nM, respectively.

Take `COc1cc(/C=C/c2ccc(OC)c(O)c2)cc(OC)c1`: the Activity in the assay with H9c2 [1] was 25 - 35%. Further, the IC50 (commonly the concentration that inhibits the measured activity by half) came out at 5480 nM in assay [2] and 5490 nM in assay [3].

For `COc1cc(/C=C/c2ccc(O)c(OC)c2)cc(OC)c1`, the Activity in the assay with H9c2 [1] was 25 - 35%. Moreover, the half-inhibitory concentration (IC50) worked out at 70 nM in [2] and 780 nM in [3].

For `COc1cc(/C=C/c2ccc(O)cc2)cc(OC)c1` [PTEROSTILBENE], the figures for the Activity in the assay on H9c2 [1] and with H9c2 [4] were 25 - 35% and 25%, respectively. The IC50 in [2] stood at 530 nM; in assay [3], 3910 nM.

Consider `Oc1ccc(/C=C/c2cc(O)cc(O)c2)cc1` [RESVERATROL], for which the outcome with H9c2 [5] and in the assay on H9c2 [12] was Active. In assay [6], the residual activity (as a rule, what remains of the control signal, in per cent) was found to be 63.4%. Besides, the Activity result in the assay with H9c2 [7] was “Dose-dependent effect”; in the assay on H9c2 [8], 95%; with H9c2 [10], 95%. In addition, the cell death in the assay on H9c2 [9] and in the assay on H9c2 [11] was 80% throughout. Also, the IC50 in assay [2] came to 4900 nM.

Turning to `COc1ccc(/C=C/c2cc(OC)cc(OC)c2)cc1` [TRISMETHOXYRESVERATROL], the Activity in the assay with H9c2 [1] was 25 - 35%. The figures for the 50% inhibitory concentration (IC50) in [2] and in assay [3] were 760 nM and 3620 nM, respectively.

For the compound `CC(c1cc2ccccc2s1)N(O)C(N)=O` (configuration not stated), in the assay on H9c2 [13], the result was inactive.

Take `Oc1cc(O)cc(/C=C/c2ccc(O)c(O)c2)c1` [PICEATANNOL]: the outcome with H9c2 [5], in the assay with H9c2 [8], in the assay with H9c2 [10] and in the assay with H9c2 [12] was Active. Moreover, the Activity result in the assay with H9c2 [7] is “Dose-dependent effect”; with H9c2 [14], 38%. In addition, the cell death in the assay with H9c2 [9] and with H9c2 [11] was 80% throughout. Moreover, in the assay on H9c2 [13], the result was inactive. Further, the values for the 50% inhibitory concentration (IC50) in assay [2] and in assay [3] were 240 nM and 1100 nM, respectively.
